Source: PubChem BioAssay
Rows were chosen to be rich in hits. Some 11% of all compounds tested hit in one or more screens of this group.
D1 mod = D1 dopamine receptor (human) allosteric modulation; P21728; HEK293 D1, CRE-luciferase, dopamine EC30 potentiation; actives deviate in either direction; B-score at 10 µM; hit rate 5.9% among 58,000;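 active means luminescence count or its row- and column-corrected plate score outside the 99.7% band of the plate's sample wells, on either side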
M1 antag = blocks the rat M1 muscarinic receptor response to acetylcholine; P08482; CHO-M1 cells, Fluo-4 calcium, ACh EC80 antagonist mode; hits give low values; B-score at 10 µM; hit rate 3.4% among 64,000;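 active means calcium fluorescence response, raw or row-and-column corrected B-score, differing from the plate sample mean either way at a set confidence level, mostly lower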
S1P1 ag-PAM = activates or potentiates agonism at human S1P1 receptor | P21453 | S1P1 CRE-bla cells, forskolin, beta-lactamase FRET, potentiator mode; S1P1 agonist co-added at EC20, 2 nM; 100% = saturating reference agonist, 0% = basal | activation, % at 9.5 µM | hit rate 0.57% among 56,000 | AID 449;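 active means activation above a cutoff set at the mean activation of all tested compounds plus 3 SD, cut at about 54% in these data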;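 further: forskolin at 4 µM as EC80 and the EC20 agonist is SEW2871; 100% = SEW2871 at its EC100 plus forskolin at EC80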
TNAP act DEA = activates human TNAP at intermediate phosphate acceptor concentration; P05186; purified TNAP, CDP-star luminescence, 100 mM DEA, 30 min; hits give high values; scale: 0 levamisole-inhibited, 1 vehicle-only enzyme; activation factor at 20 µM; 64,000 tested, under 10 active; AID 813;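 active means activation factor of at least 2 at 20 µM, relative to controls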
M1 ag = agonists of M1 muscarinic receptor; CHO-M1 cells, Fluo-4 calcium fluorescence, agonist mode; hits give high values; B-score at 10 µM; hit rate 3% among 64,000;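 active means fluorescence rise, raw or as B-score row- and column-corrected plate score, outside the 99.7% band of its plate's samples, either direction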
S1P3 agonist = activates the human S1P3 receptor. Q99500. S1P3 NFAT-BLA reporter cells, agonism, FRET ratio; relative to 1 µM S1P, basal subtracted. activation, % at 4.5 µM. hit rate 0.1% among 60,000. AID 373;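 active means activation above the screen-wide mean plus 3 SD, cut at about 4.5% in these data, passing the limit was not always enough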
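Measure – % activation relative to 1 µM S1P (100%), per plate · System – stable CHO line with human S1P3, Gα16, NFAT-BLA reporter · Timing – cells plated overnight, compound 4 h 37 °C, substrate 2 h RT · Technique – fluorescent BLA substrate, ex 405 nm, em 460/535 nm ratio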
M1 ag confirm = rat M1 muscarinic agonism, confirmation | shares compounds with M1 ag | CHO-M1 cells, Fluo-4 calcium fluorescence, agonist mode; actives lie on both sides | fluorescence change (max-min) at 10 µM | hit rate 19% among 1,700 | AID 1488;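 active means fluorescence change differs from the solvent-only DMSO control mean at a set confidence level in both duplicate runs; inconclusive means differs from solvent-only control mean in just one of two runs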;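 further: an EC20 dose of acetylcholine follows compound addition during the same imaging run; raw fluorescence intensity difference in instrument units with no normalization to controls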
M4 agonist ctr = activates rat M4 receptor in counter-screen for M1 agonists | shares compounds with M1 ag | fluorescence change (max-min) at 10 µM | hit rate 9% among 1,700 | CHO M4/Gqi5 cells, Fluo-4 calcium fluorescence, agonist mode; actives lie on both sides;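 active means fluorescence change differing from the plate's solvent-only control wells at 99.7% confidence in both duplicates, whether higher or lower; inconclusive means differs from solvent controls in only one of two duplicates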
Target sequence (P08485 whole entry, looked up): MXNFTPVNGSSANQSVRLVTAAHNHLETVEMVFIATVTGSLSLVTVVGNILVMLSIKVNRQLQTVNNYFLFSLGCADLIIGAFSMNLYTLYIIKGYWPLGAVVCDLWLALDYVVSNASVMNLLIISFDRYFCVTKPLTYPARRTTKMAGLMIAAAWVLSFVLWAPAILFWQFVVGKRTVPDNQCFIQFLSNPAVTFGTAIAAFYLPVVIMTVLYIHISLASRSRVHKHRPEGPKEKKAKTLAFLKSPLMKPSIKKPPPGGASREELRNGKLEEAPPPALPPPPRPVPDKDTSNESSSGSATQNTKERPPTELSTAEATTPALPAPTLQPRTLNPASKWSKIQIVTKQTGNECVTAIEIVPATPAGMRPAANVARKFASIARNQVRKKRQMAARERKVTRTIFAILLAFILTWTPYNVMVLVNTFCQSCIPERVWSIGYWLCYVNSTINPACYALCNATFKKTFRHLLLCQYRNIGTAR
Numbers without * were called inactive; ? = inconclusive; / = not tested or not shown.

SMILES	D1 mod	M1 antag	S1P1 ag-PAM	TNAP act DEA	M1 ag	S1P3 agonist	M1 ag confirm	M4 agonist ctr
NCc1ccc(-c2nc3ccccc3o2)cc1	-0.76	0.23	14	0.9	-0.91	-1	/	/
CC(C)C(OC(=O)c1ccco1)C(=O)NC1CCCCC1 (stereo not given)	-0.74	0.25	-10	0.9	2.2*	1	-17	-45
Cc1ccc2[nH]c3c(c2c1)CN(C(=O)CN1CC(C)OC(C)C1)CC3 (stereo not given)	/	-0.019	-5	0.8	8.4*	-2	31	17
CCOc1ccc(NC(=O)Nc2ccc3c(c2)N(C)C(=O)CS3)cc1	-0.92	0.0026	32	0.9	-0.77	0	/	/
CCCS(=O)(=O)N1CCCC(C(=O)NCCc2ccc(OC)c(OC)c2)C1 (stereo not given)	-0.017	0.14	-24	1	-0.0034	-1	/	/
COC(=O)c1ccc(-c2ccco2)n1Cc1nc(-c2ccc(OC)c(OC)c2)oc1C	0.9	0.19	-9	0.9	1.8*	0	-19	-13
CCN1CCN(c2cc(C)c3cc(NC(=O)c4ccncc4)ccc3n2)CC1	-0.072	-0.56	-21	1	0.34	0	/	/
Cn1cnnc1Sc1nc2ccccc2nc1NS(=O)(=O)c1ccccc1	-1	-0.061	-4	0.9	-0.043	0	/	/
CN(CC1CCCO1)S(=O)(=O)c1ccc(C(=O)Nc2nc(-c3ccccn3)cs2)cc1 (stereo not given)	-2	0.014	58	1.1	9.6*	0	-12	-32
Cc1ccccc1OCc1nc(-c2ccccc2)no1	-1.1	-0.71	/	0.8	-2.4*	-1	-9.1	-54
COCC(C)n1c(C)cc(C(=O)CSc2nc3ccccc3c(=O)[nH]2)c1C (stereo not given)	/	0.74	42	1	2.8*	0	-15	-21
COC(=O)/C=c1\sc2n(c1=O)C(C)=CC(C)(C)N=2	/	0.39	11	0.9	5.6*	-2	-12	-44
CCOc1ccc2[nH]c(=O)c(CN(Cc3ccccc3)C(=O)N3CCCC3)cc2c1	1.3	0.1	-7	0.9	0.16	0	/	/
COc1ccc(-c2nc(CSCC(=O)NCC3CCCO3)c(C)o2)cc1OC (stereo not given)	1.7	0.66	-34	0.9	0.8	0	/	/
Nc1nc(CSc2n[nH]c(-c3ccccc3)n2)nc(Nc2ccccc2)n1	2.7	-0.019	-12	0.3	2.2*	-2	-42*	-47
c1ccc(Cn2nnnc2C(c2cccnc2)N2CCN(c3ccccc3)CC2)cc1 (stereo not given)	-0.13	-1.1	-16	0.8	6.1*	3	?	?
O=C(NCC1COc2ccccc2O1)C1CCCN(S(=O)(=O)c2cccc3nsnc23)C1 (stereo not given)	0.2	-0.13	13	0.9	3.2*	-1	?	-62
CC(=O)[C@H]1[C@@H]2C(=O)N(c3cccc(Cl)c3)C(=O)[C@@H]2[C@H]2c3ccccc3C=CN21	/	-0.6	16	0.9	6.4*	-4	98*	?
CCOc1ccc(C2CC(c3ccccc3)Nc3nc(N)nn32)cc1 (stereo not given)	/	0.45	-5	0.9	-0.036	-2	/	/
COc1cc2nc(NCC3CCCO3)n3nc(-c4cccnc4)nc3c2cc1OC (stereo not given)	-2.2	-3.9*	-25	1	2.9*	0	?	-39
CCCNC(=O)c1ccccc1NC(=O)CN(c1ccccc1OCC)S(C)(=O)=O	0.5	-0.36	8	0.9	-0.033	0	/	/
Cc1cc(C)n(-c2ccc(C(=O)Nc3sccc3C(N)=O)cc2)n1	0.01	-0.78	-16	0.9	1.1	0	/	/
Cc1nc2ccc(NC(=O)c3c(-c4ccccc4)noc3C)cc2s1	-0.34	0.89	5	0.8	4.1*	1	-28	-31
COc1ccc2nc(N3CCC(C)CC3)c(C#N)cc2c1	0.9	-1.1	17	0.9	4*	1	22	?
CCOC(=O)c1cccc(NC(=O)CSc2nnnn2CC)c1	-0.46	0.028	-16	0.9	-0.98	0	/	/
SMILES	D1 mod	M1 antag	S1P1 ag-PAM	TNAP act DEA	M1 ag	S1P3 agonist	M1 ag confirm	M4 agonist ctr
COc1ccc(CCNC(=O)C2CCC(CNc3c(N4CCCC4)c(=O)c3=O)CC2)cc1OC (stereo not given)	0.18	-1.1	0	0.9	-0.25	0	/	/
Cn1cc(C(=O)c2ccc(F)cc2)cc1-c1nc2ccccc2n1C	-0.59	-2	-17	0.9	3.2*	0	-8.5	?
CCOC(=O)c1c(C)[nH]c(C(=O)COC(=O)c2ccc(F)c(S(=O)(=O)N3CCOCC3)c2)c1C	0.44	0.16	-9	0.8	-0.83	0	/	/
CCOC(=O)N1CCN(c2nc3ccccc3nc2C(C#N)C(=O)NCCc2ccccc2)CC1 (stereo not given)	-0.035	-0.62	8	0.8	22*	-1	?	81
COc1cc(-c2noc(CCCC(=O)NCc3ccco3)n2)cc(OC)c1OC	-0.0051	-0.061	-19	0.9	-0.57	0	/	/
COc1ccc(N(CC(=O)NCc2ccco2)S(=O)(=O)c2ccc(OC)c(OC)c2)cc1	0.53	1.2	-37	0.9	-0.3	-2	/	/
Cc1c(C(=O)NCc2cccs2)oc2ccc(S(=O)(=O)N3CCOCC3)cc12	/	-0.0072	/	0.9	2.4	/	/	/
COC(=O)CN1CCN(C(c2ccccc2)c2ccccc2)CC1	0.48	-0.59	-9	1	-0.041	0	/	/
O=C(COc1ccccc1)Nc1ccccc1C(=O)NCc1ccco1	0.59	-0.43	-5	0.9	6.7*	-2	?	-42
O=C(OCC(=O)N1CCN(C(=O)c2ccco2)CC1)c1cc(-c2ccc(F)cc2)nc2ccccc12	/	-1.2	-6	0.9	11*	0	82*	20
COc1cc(NC(=O)c2cc(OC)c(OC)c(OC)c2)c(OC)cc1NC(=O)CN1CCCCC1	-3.3*	-0.17	-4	0.9	3.9*	-1	?	-47
Cc1ccnc(SCC(=O)Nc2sc3c(c2C#N)CCCC3)n1	0.006	-2.1	100*	0.9	3.4*	-2	-18	?
Cc1cccc(N2CCN(C(=O)Cn3sc4nc(C)cc(C)c4c3=O)CC2C)c1 (stereo not given)	-0.1	-0.62	19	1	5.3*	-1	-24*	-67*
CCOC(=O)C(NC(=O)c1ccccc1OCC)(Nc1ncccn1)C(F)(F)F (stereo not given)	-0.37	-0.086	-17	0.9	-0.067	0	/	/
CCc1ccc(S(=O)(=O)NCc2cn3c(C)csc3n2)s1	-0.96	-1.6	-8	0.9	-3.1*	-1	-7.5	-27
Cc1nc2c(c(=O)n1CC1CCCO1)c1nc3ccccc3nc1n2Cc1ccc2c(c1)OCO2 (stereo not given)	/	0.23	6	0.9	-0.72	-4	/	/
